Measurements: PMC8336959 (Science Advances, 2021)
Square brackets hold non-standard residues; d marks the D form. Ends that are not written are not given here. pY = N[C@@H](Cc1ccc(OP(=O)(O)O)cc1)C(=O)O

Legend:
GRB2-SH2 domain = GRB2-SH2 domain (Homo sapiens, UniProt P62993); assay: MST binding of synthetic peptides to Atto488-labeled GRB2-SH2 domain; details: synthetic peptide
[1] = tested on: GRB2-KO HeLa cells reconstituted with ^K109RGRB2; assay: Annexin V/PI staining assay, KO + K109R cells; format: cell-based, human; details: FACS, 50 μM olaparib for 72 hours, compared with GRB2-KO
[2] = Sulforhodamine B assay of olaparib-induced cytotoxicity, KO + K109R cells; format: cell-based; details: human, GRB2-KO HeLa cells reconstituted with K109R mutant GRB2
Procedure, shortened: (§1)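 HeLa cells kept in RPMI 1640 with 10% FBS at 10% CO2. Knockout made by CRISPR-Cas9 gRNA delivered by lentivirus, with puromycin or blasticidin selection; clones checked by Western blot and pooled. Stable reconstitution with wild-type or K109R Strep-tagged GRB2. Cytotoxicity of PARP inhibitor read by sulforhodamine B staining. IC50 taken from the concentration–response data.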

control (WT) HeLa cells = assay: Annexin V/PI staining assay, control cells; format: cell-based, human; details: FACS, 50 μM olaparib for 72 hours, triplicate
GRB2-KO HeLa cells [3] = assay: Sulforhodamine B assay of olaparib-induced cytotoxicity, GRB2-KO cells; format: cell-based, human; details: Sulforhodamine B assay, ratio of IC50 WT vs GRB2-KO
[4] = as above; format: cell-based, human; details: human, GRB2-KO HeLa cells
GRB2-KO HeLa cells [5] = assay: Annexin V/PI staining assay, GRB2-KO cells; format: cell-based, human; details: FACS, 50 μM olaparib for 72 hours, triplicate
Procedure, shortened: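 HeLa cells (GRB2-knockout and comparison lines) grown in RPMI 1640 with 10% FBS at 10% CO2. Cells treated 72 h with DMSO or 50 μM PARP inhibitor, then trypsinized, washed and resuspended in annexin-binding buffer. Labelled with annexin V–Alexa Fluor 647 plus PI for 15 min at room temperature in the dark. Annexin V- and PI-positive fractions scored by flow cytometry against the DMSO control. Triplicate.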

[6] = Sulforhodamine B assay of olaparib-induced cytotoxicity, control cells; format: cell-based; details: human, control (WT) HeLa cells
Procedure, shortened: as §1

[7] = Sulforhodamine B assay of olaparib-induced cytotoxicity, KO + GRB2 cells; format: cell-based; details: human, GRB2-KO HeLa cells reconstituted with WT GRB2
Procedure, shortened: as §1

[8] = tested on: human MRE11 (residues 1 to 411); assay: MST binding of Atto488-labeled GRB2; details: bacterially expressed purified proteins

GRB2-SH2 domain, sequence (P62993 60-152 limits assumed): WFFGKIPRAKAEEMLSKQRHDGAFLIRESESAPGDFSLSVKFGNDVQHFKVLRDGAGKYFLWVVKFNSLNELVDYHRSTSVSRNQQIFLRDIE

## PSGGKKATQA(pS)QEY [pS139 H2AX]
GRB2-SH2 domain
  binding to GRB2-SH2 domain in words: failed to produce a binding isotherm

## O=C(c1cc(Cc2n[nH]c(=O)c3ccccc23)ccc1F)N1CCN(C(=O)C2CC2)CC1 [olaparib]
[1]
  olaparib-induced apoptosis, in words: failed to rescue the phenotype
[2]
  IC50: 20 ± 3 µM
Control (WT) HeLa cells
  olaparib-induced apoptosis, share of cells: 20%
GRB2-KO HeLa cells [3]
  sensitivity of GRB2-KO cells relative to WT control cells: seven
[4]
  IC50: 18 ± 2.9 µM
GRB2-KO HeLa cells [5]
  olaparib-induced apoptosis, share of cells: 60%
[6]
  IC50: 124 ± 41 µM
[7]
  IC50: 164 ± 47 µM

## PWVN[pY]QDGNLN [WVNpYQDGNLN]
GRB2-SH2 domain
  binding to GRB2-SH2 domain in words: limited impact

## ^K109RGRB2: GRB2 lysine-109-to-arginine mutant, MRE11 nonbinding, generated by site-directed mutagenesis
[8]
  MRE11 binding in words: no binding

## PSGGKKATQASQE(pY) [pY142 H2AX]
GRB2-SH2 domain
  binding to GRB2-SH2 domain in words: failed to produce a binding isotherm
